This note sets out measurements from ChEMBL document CHEMBL1961794, “Regulation of circadian behaviour and metabolism by synthetic REV-ERB agonists” (Nature, 2012).

For data set [1], the system named is Mus musculus. In words: Change in plasma leptin in diet-induced obese mice over 30 days at 100 mg/kg ip. Type of data set: functional, organism-based. The arrangement: dose 100 mg/kg. The settings on record: C57BL/6.
Data set [2] deals with Mus musculus. In words: Change in plasma NEFA (non-esterified fatty acids) in diet-induced obese mice over 30 days at 100 mg/kg ip. The arrangement: dose 100 mg/kg. Format: functional, organism-based. The settings on record: C57BL/6.
The test system of data set [3] is Mus musculus. Kind of data set: Change in total plasma cholesterol in diet-induced obese mice over 30 days at 100 mg/kg ip. The arrangement: dose 100 mg/kg. Type of data set: functional, organism-based. The settings on record: C57BL/6.
Data set [4] deals with Mus musculus. Kind of data set: Change in plasma insulin in diet-induced obese mice over 30 days at 100 mg/kg ip. Format: functional, organism-based. The arrangement: dose 100 mg/kg. The settings on record: C57BL/6.
Data set [5] has as its system Mus musculus. In words: Change in plasma IL-6 in diet-induced obese mice over 30 days at 100 mg/kg ip. To be noted: C57BL/6. The arrangement: dose 100 mg/kg. Type of data set: functional, organism-based.
The test system of data set [6] is Mus musculus. In words: Change in plasma glucose in diet-induced obese mice over 30 days at 100 mg/kg ip. Type of data set: functional, organism-based. The arrangement: dose 100 mg/kg. The settings on record: C57BL/6.
For data set [7], the system named is Mus musculus. Kind of data set: Change in plasma triglycerides in diet-induced obese mice over 30 days at 100 mg/kg ip. Format: functional, organism-based. The arrangement: dose 100 mg/kg. The settings on record: C57BL/6.
The species named for data set [8] is Mus musculus. In words: Inhibition of circadian oscillations in SCN explants from Per2-luc transgenic mouse. Format: functional, tissue-based.
Data set [9] in a line: Decrease in Srebf1 gene expression. To be noted: Mus musculus, Liver. Format: functional.
Data set [10] in a line: Brain concentration after 2 hours at 10mg/kg ip dose (10mg/ml suspension in 10%DMSO/10%Tween80). To be noted: mouse, read-out: Conc_brain. Format: ADME, organism-based. The method, boiled down: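 Mice given a single 10mg/kg i.p. dose as a 10mg/ml suspension in 10/10/80 DMSO/Tween80/water. Brain levels (μM) measured at 2h and 8h post injection, with plasma sampled at 1, 2, 4 and 8h. Mean ± s.e.m., n=3.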

A short description of data set [11]: Decrease in wheel-running behavior in mice in constant darkness. Format: functional. The settings on record: Mus musculus.
The subject of data set [12] is Fibroblast. In words: Inhibition of circadian oscillations in fibroblasts from Per2-luc transgenic mice. Type of data set: functional, cell-based. To be noted: Mus musculus. In outline:
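Fibroblasts (MEFs) were isolated from Per2^luc transgenic mice and treated with 5 μM compound. Circadian oscillation amplitude was followed by continuous bioluminescence recording in two independent experiments.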

Data set [13] can be described thus: Toxicity in CL57BL6 mice after 7 days treatment at 100 mg/kg b.i.d in hematology screen. Format: organism-based, C57BL/6. The arrangement: dose 100 mg/kg. To be noted: mouse, in vivo, 168 h. The method, boiled down: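 Vehicle-controlled C57Bl6 mice dosed chronically at 100 mg/kg b.i.d. for 7 days. Complete blood count: WBC, neutrophil, lymphocyte, monocyte, eosinophil and basophil counts and percentages; RBC, Hb, HCT, MCV, MCH, MCHC, RDW, platelet count and MPV. Mean ± s.e.m., n=6.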

The target in data set [14] is T1, Nuclear receptor subfamily 1 group D member 1 (Homo sapiens, UniProt P20393).
T1 sequence (P20393 whole entry): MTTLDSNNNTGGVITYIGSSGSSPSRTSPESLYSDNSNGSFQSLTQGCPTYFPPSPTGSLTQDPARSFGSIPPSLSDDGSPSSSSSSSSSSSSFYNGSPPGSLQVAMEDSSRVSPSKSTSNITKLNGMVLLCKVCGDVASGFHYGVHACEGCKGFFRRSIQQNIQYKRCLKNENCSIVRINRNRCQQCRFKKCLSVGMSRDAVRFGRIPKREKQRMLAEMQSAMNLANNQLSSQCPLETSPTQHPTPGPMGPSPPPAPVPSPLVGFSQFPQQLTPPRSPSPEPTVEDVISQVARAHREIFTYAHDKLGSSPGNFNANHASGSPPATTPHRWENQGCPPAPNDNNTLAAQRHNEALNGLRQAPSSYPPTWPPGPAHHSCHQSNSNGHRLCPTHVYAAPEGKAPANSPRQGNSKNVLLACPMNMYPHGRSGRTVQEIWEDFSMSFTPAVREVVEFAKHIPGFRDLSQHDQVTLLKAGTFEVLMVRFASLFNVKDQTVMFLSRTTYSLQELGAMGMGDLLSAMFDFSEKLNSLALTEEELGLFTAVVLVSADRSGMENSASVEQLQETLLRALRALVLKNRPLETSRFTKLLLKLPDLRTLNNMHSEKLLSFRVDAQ
Kind of data set: REV-ERB-alpha mediated transcriptional suppression at Bmal1 promoter in HEK293 cell reporter assay. Type of data set: functional, cell-based. A general note: In a reporter assay the amount or activity of a reporter protein is the signal.

Data set [15] in a line: Plasma concentration after 2 hours at 10mg/kg ip dose (10mg/ml suspension in 10%DMSO/10%Tween80). To be noted: mouse, read-out: Conc_plasma. Type of data set: ADME, organism-based. The method, boiled down:
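Mice received a single 10 mg/kg i.p. dose as a 10 mg/ml suspension in DMSO/Tween80/water (10/10/80). Plasma was sampled at 1, 2, 4 and 8 h post-injection and drug concentration reported in μM. Mean ± s.e.m., n=3.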

The source made the active and inactive calls. The rule behind the calls is not given here.

As for `CCOC(=O)N1CCC(CN(Cc2ccc(Cl)cc2)Cc2ccc([N+](=O)[O-])s2)C1` (stereo not given) [SR9009], the Plasma leptin in [1] was -80%. Besides, the Plasma NEFA in data set [2] was -23%. The Plasma cholesterol in data set [3] is -47%. The Plasma insulin in data set [4] was -35%. For the same compound, the Plasma IL-6 in data set [5] is -72%. In addition, the Plasma glucose in [6] is -19%. Further, in [7], the Plasma triglyceride was -12%.

Broadly, the ED50 is the dose that gives a 50% effect, or the effect in half of the subjects. For orientation: IC50 means the concentration that inhibits the measured activity by half. As for `CCCCCNC(=O)N1CCC(CN(Cc2ccc(Cl)cc2)Cc2ccc([N+](=O)[O-])s2)C1` (stereo not given) [SR9011], the Reduced_circadian_oscillation result in data set [8] and in data set [12] was “Active” throughout. Further, the 50% effective dose (ED50) came out at 67 mg/kg in [9] and 56 mg/kg in [11]. The concentration at 2 h was determined as 240 nM in [10] and 530 nM in data set [15]. For the same compound, the Toxicity entry in [13] is “Not Toxic”. In addition, in [14], the IC50 is given as 620 nM (agonist).
